Screening results from PubChem.
SIAE primary: human SIAE inhibitors, primary screen, biochemical, fluorescence polarization, FP-Rh probe, 1536-well HTS. Sialate O-acetylesterase (Homo sapiens), Q9HAT2. SIAE FP-Rh probe binding. inhibition, % at 9.66 µM. 370,000 compounds, 0.69% hits. AID 1053197, 2014;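 active means inhibition above a cutoff: mean of compounds within the control limits plus 3 SD of those, cut at about 17% in these data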;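 further: 0% = plate median of compound wells and 100% = probe without SIAE protein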
PAD4 FP inh: human PAD4 inhibitors, primary screen, biochemical, fluorescence polarization, 1536-well format | recombinant PAD4, RCA probe fluorescence polarization | inhibition, % at 6.36 µM | 330,000 compounds, 0.41% hits | AID 485272, 2010;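 active means percent inhibition above a cutoff equal to the mean of all tested compounds plus 3 SD, cut at about 15% in these data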;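 further: 0% = PAD4 with RCA probe and DMSO and 100% = probe without PAD4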
Target sequence (Q9UM07 whole entry, looked up): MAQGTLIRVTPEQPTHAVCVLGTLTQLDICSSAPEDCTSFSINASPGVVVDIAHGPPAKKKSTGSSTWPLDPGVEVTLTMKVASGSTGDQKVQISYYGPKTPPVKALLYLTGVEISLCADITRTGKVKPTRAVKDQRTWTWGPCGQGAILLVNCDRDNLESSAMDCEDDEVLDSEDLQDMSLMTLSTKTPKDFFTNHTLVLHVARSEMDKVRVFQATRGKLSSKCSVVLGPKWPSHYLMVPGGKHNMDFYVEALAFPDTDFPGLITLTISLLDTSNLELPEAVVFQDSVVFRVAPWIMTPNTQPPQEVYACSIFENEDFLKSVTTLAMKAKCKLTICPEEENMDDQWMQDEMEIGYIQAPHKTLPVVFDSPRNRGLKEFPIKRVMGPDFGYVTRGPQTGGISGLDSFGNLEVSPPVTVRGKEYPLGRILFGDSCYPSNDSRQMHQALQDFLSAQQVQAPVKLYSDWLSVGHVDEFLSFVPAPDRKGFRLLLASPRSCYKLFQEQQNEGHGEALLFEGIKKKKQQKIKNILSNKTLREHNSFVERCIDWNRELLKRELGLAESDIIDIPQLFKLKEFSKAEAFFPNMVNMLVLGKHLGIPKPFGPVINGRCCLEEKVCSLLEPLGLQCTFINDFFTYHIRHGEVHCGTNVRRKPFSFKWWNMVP
PRMT1 inh: PRMT1 methyltransferase inhibitors, primary screen, biochemical, fluorescence polarization; Protein arginine N-methyltransferase 1 (Homo sapiens), Q99873; recombinant PRMT1, activity-based probe fluorescence polarization; inhibition, % at 2.79 µM; 370,000 compounds, 1.3% hits;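 active means inhibition above about 21% made by adding two undisclosed values, limit read from the data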
GSTO1 counter: inhibitors of recombinant GSTO1, primary screen, counter-screen for RBBP9 inhibitor project, biochemical, fluorescence polarization; Glutathione S-transferase omega-1 (Homo sapiens), P78417; activity-based probe fluorescence polarization; inhibition, % at 5.96 µM; 300,000 compounds, 1.1% hits; AID 1974, 2009;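 active means inhibition above the campaign mean inhibition plus 3 SD, cut at about 35% in these data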;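 further: 0% = GSTO1-1 with DMSO and 100% = wells lacking GSTO1-1 enzyme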
RBBP9 inh: human RBBP9 inhibitors, primary screen, biochemical, fluorescence polarization, FP-Rh probe, HTS. Serine hydrolase RBBP9 (Homo sapiens), O75884. recombinant RBBP9. inhibition, % at 7.94 µM. 220,000 compounds, 0.2% hits;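 active means inhibition above the campaign mean of all tested compounds plus 3 SD, cut at about 14% in these data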;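 further: plate controls were DMSO wells with RBBP9 for no effect and wells lacking RBBP9 protein for full effect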
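Measured by – fluorescence polarization · Test system – RBBP9 protein · Input – 2.5 µM RBBP9 dispensing solution, before mixing · Measure – percent inhibition from mP, scaled between DMSO and no-protein wells · Benchmarks – DMSO-treated enzyme wells and wells lacking RBBP9 · Times – preincubation 30 min plus labeling 45 min at 25 °C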
SIAE inh conf: human SIAE inhibitors, retest, confirmation, biochemical, fluorescence polarization, FP-Rh probe, triplicate | shares compounds with SIAE primary | SIAE FP-Rh activity-based probe | inhibition, % at 9.66 µM | 2,300 compounds, 13% hits | AID 1117263, 2014;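 active means mean inhibition of the replicates above the hit cutoff set in the primary screen, cut at about 17% in these data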;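 further: 0% = SIAE with DMSO and probe and 100% = probe without SIAE; inhibitors lower polarization as more probe stays unbound to SIAE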
* hit, by the source's call; . = not tested or not shown. Most compounds without a hit are left out; they make up all but 2.7% or so of the library.

SMILES	SIAE primary	PAD4 FP inh	PRMT1 inh	GSTO1 counter	RBBP9 inh	SIAE inh conf
CCCC(C)NC(=O)c1cc(C(=O)OC)cc([N+](=O)[O-])c1 (stereo not drawn)	2.5	1.8	0.6	-0.7	-6.5	.
O=C(CSc1nccn(-c2ccc(Br)cc2)c1=O)NCc1ccccc1	-1.4	1.4	19.8	13.7	.	.
O=C(OCC(=O)N1CCN(C(=O)c2ccco2)CC1)c1ccccc1NCCO	24.2*	-1.2	2.9	-2.1	.	1.3
CC(=O)Oc1cccc(N2C(=O)c3cccc4c([N+](=O)[O-])ccc(c34)C2=O)c1	3.2	-2.0	-2.4	-24.4	.	.
Fc1ccc(-c2csc(NC(=S)Nc3ccccc3)n2)cc1	17.1*	-1.1	-6.7	-5.3	.	0.2
Cc1ccc2[nH]c(C)c(/C=N/Nc3nc4ccccc4s3)c2c1	40.6*	2.3	2.5	-24.7	-2.7	16.6
CCn1c(C)nnc1SCC(=O)Nc1cccc(C(F)(F)F)c1	1.5	-1.6	-0.1	4.2	.	.
Cc1ccc(C)c(C(=O)COC(=O)c2c(-c3ccccc3)noc2C)c1	-5.0	.	3.4	.	.	.
Cc1ccccc1N=C1Nc2ccccc2N[C@]12C[C@H]1CCC(=O)N3CC[C@@H](C2)[C@@H]13	17.8*	.	-2.7	.	.	1.5
O=C(O)Cc1c[nH]c2ccccc12	-1.3	-2.1	-3.1	1.6	.	.
N#CCCSCc1ccc(C(=O)O)o1	-3.3	-1.8	1.1	0.1	-8.0	.
CCOC(=O)Cc1csc(NC(=O)Cn2cnc3c2c(=O)n(C)c(=O)n3C)n1	-2.7	3.4	0.3	6.2	-3.6	.
C=CCNc1nc(Nc2ccc(OC)c(OC)c2)c2sc(-c3ccccc3)cc2n1	25.2*	.	-3.0	.	.	32.8*
COc1ccc2[nH]c(O)c(N=O)c2c1	25.5*	-1.9	-0.7	-0.5	2.9	23.2*
COc1ccc(N=Nc2c(N)n[nH]c2N)cc1	22.1*	-4.2	-5.8	10.7	-0.3	1.3
COc1ccc(N2C(=O)C3NN=C(C(=O)OCc4ccccc4)C3C2=O)cc1 (stereo not drawn)	5.3	1.9	-0.6	1.2	-2.2	.
Cc1ccc(S(=O)(=O)N2CCSC2C(=O)O)cc1 (stereo not drawn)	-0.2	-4.1	-0.1	-3.3	-0.2	.
COc1ccc(Nc2ncnc3sc(-c4ccccc4)cc23)cc1OC	23.4*	1.8	-4.2	-0.2	-1.9	14.7
Cc1ccc(C2(C)NC(=O)N(CC(=O)Nc3ccc(-c4nc5ccc(C)cc5s4)cc3)C2=O)cc1 (stereo not drawn)	-53.8	-9.2	-2.8	-64.1	-28.1	.
COc1ccc(N2CCN(c3ncnc4scc(-c5ccc(C)cc5)c34)CC2)cc1	17.5*	-0.1	9.8	-9.0	.	4.4
CCOC(=O)/C(=C\c1c[nH]c2ccccc12)NC(C)=O	17.8*	0.1	-3.4	0.6	-1.2	4.2
COc1cc2[nH]c(=O)c(C(=O)NCCCN3CCCCC3)c(O)c2cc1OC	2.0	-2.7	-1.3	2.4	0.8	.
CC(C)=CCC(C)(C)/C=N/NC(N)=O	3.6	5.1	2.3	2.3	-8.5	.
Cc1nnc(Nc2ccccc2)n(N)c1=O	4.8	-1.7	-2.8	10.7	-2.1	.
CCCn1ncc([C@@H]2C[C@H]3CN(Cc4cccc(Cl)c4)C(=O)[C@]34CCCN24)c1C	18.2*	3.6	-4.9	-1.5	-5.8	-3.9
SMILES	SIAE primary	PAD4 FP inh	PRMT1 inh	GSTO1 counter	RBBP9 inh	SIAE inh conf
Cc1ccc(N(CC(=O)NC2CCCC2)C(=O)CCC(=O)Nc2nccs2)cc1C	17.9*	1.0	-1.2	0.7	.	1.3
COc1ccc2c(c1)OC[C@H]1[C@H]2N2C(=O)CNC(=O)[C@@]2(C)[C@H]1c1ccccc1	5.2	5.2	-0.3	.	.	.
O=C(NC1CCCC1)c1cccc(Oc2ccccc2)c1	1.1	8.7	-0.5	3.1	-5.9	.
CC(=O)NC(c1ccc(Cl)cc1Cl)c1ccc2cccnc2c1O (stereo not drawn)	19.6*	.	-2.5	.	.	15.7
Cc1cccc(/N=C/c2c(O)ccc3oc4c(c23)CCCC4)n1	.	-2.9	.	1.4	-5.3	.
CCn1nc(NS(=O)(=O)c2ccc(NC(C)=O)cc2)c2cc3cccc(C)c3nc21	18.4*	0.2	0.1	4.4	.	-3.4
COC(=O)C(NC(=O)c1ccco1)(Nc1ccc(Br)cn1)C(F)(F)F (stereo not drawn)	21.8*	4.6	-1.5	1.3	-5.2	0.4
CN1CC=C2C(C#N)=C(N)C(C#N)(C#N)C(CCc3ccccc3)C2C1 (stereo not drawn)	.	2.5	.	1.9	2.2	.
Cc1ccccc1C(=O)Nc1ccc(S(=O)(=O)N2CCN(C)CC2)cc1	18.8*	-0.2	-2.6	0.6	-7.8	-5.3
CCN(CC)c1ccc2cc(-c3nnc(-c4ccccc4)o3)c(=O)oc2c1	0.0	-3.3	9.8	2.1	4.8	.
CCN1CCN(S(=O)(=O)c2ccc(Cl)c(C(=O)Nc3ccccc3N3CCCCC3)c2)CC1	17.1*	2.7	-1.4	6.1	.	-2.3
COc1ccc(N(CC(=O)NCc2ccc3c(c2)OCO3)S(=O)(=O)c2ccccc2[N+](=O)[O-])c(OC)c1	2.7	2.8	4.6	0.7	.	.
Cn1c(N)c(N=O)c(=O)n(C)c1=O	17.1*	-4.3	-8.6	-4.2	-0.9	1.5
CCOC(=O)C1=C(C)N(c2ccc(OC)cc2)C(=O)/C1=C\c1cccs1	-2.9	0.9	1.0	2.6	-13.9	.
CCN1C(=O)/C(=C2\SC(=S)N(CC3CCCO3)C2=O)c2ccccc21 (stereo not drawn)	.	.	.	.	-6.4	.
CN(C(=O)COC(=O)C1=COCCO1)C1(C#N)CCCCC1	-6.1	-1.1	-2.5	.	.	.
COc1ccc(Cn2c(O)c(/C=N/NC(=O)c3cccnc3)c3ccccc3c2=O)cc1	29.4*	.	-8.2	.	4.1	6.6
CCC1CCc2sc(C(=O)NCC(c3ccc(OC)cc3)N3CCCC3)cc2C1 (stereo not drawn)	-0.5	-4.9	-7.2	-2.4	.	.
Cc1cc2ccccc2n2c(SCC(=O)NCc3cccs3)nnc12	0.8	-0.1	5.1	-1.9	5.4	.
CCN1CCN(S(=O)(=O)c2ccc(Cl)c(C(=O)N(C)CCOc3ccc(Cl)cc3)c2)CC1	19.7*	2.0	-5.7	-2.6	.	0.7
Cc1cc(C(=O)CSc2nnc(N)s2)c(C)n1C1CC1	-3.4	-2.7	0.0	5.8	.	.
Nc1ncnc2c1ncn2[C@@H]1O[C@H](C(=O)N[C@@H](CCc2ccccc2)C(=O)N2CCN(C(=O)N3CCOCC3)CC2)[C@@H](O)[C@H]1O	69.6*	.	-1.9	.	.	73.3*
Cc1cc(=O)oc2cc(OCC(=O)N/N=C/c3ccccc3O)ccc12	-7.6	-2.4	-4.0	2.6	.	.
COc1ccc2[nH]c(O)c(N=NC(=O)Cc3cccs3)c2c1	18.3*	-2.7	1.3	24.5	8.6	11.1
